# Assay results published in publication PMC5338879 (Journal of Hypertension, 2016).
# “Also recorded” adds a separate entry of the source.
# Columns and labels:
# [1] = test system: men with erectile dysfunction; conditions: single sc doses of 4–6 mg; cited from earlier work
# [2] = intranasal administration; cited from earlier work
# [3] = test system: premenopausal women with female sexual dysfunction; test: Ambulatory BP and heart rate monitoring after in-clinic subcutaneous doses; assay type: in vivo, human; conditions: for Increase in ambulatory SBP relative to placebo (abstract): second of two doses, 0 to 4-h postdose interval
# Summary of the method: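 Premenopausal women aged ≥21 years were randomized 1:1:1:1 to placebo or 0.75, 1.25 or 1.75 mg sc (anterior thigh or abdomen). The ambulatory monitor was fitted before each in-clinic dose and recorded at 15-min intervals. Baseline was the single-blind in-clinic placebo dose, and changes were placebo-subtracted over 0–4, >4–8, >8–24 and 0–24 h. SBP shifts were counted per 15 min against thresholds of 10/15 mmHg change and 150/160 mmHg absolute.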
# [4] = high sc doses, men with erectile dysfunction; cited from earlier work
# [5] = test system: premenopausal women with female sexual dysfunction; test: Treatment-emergent adverse events, 12-week double-blind treatment; assay type: in vivo, human; conditions: all bremelanotide dosages; no marked dosage dependence
# Summary of the method: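 Adverse events were queried at every clinic visit after screening. Physical examination, vital signs, 12-lead ECG and clinical laboratory tests were also performed. Events were tabulated in all participants given at least one double-blind dose.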
# [6] = test system: premenopausal women with female sexual dysfunction; test: Protocol-directed blood pressure-related withdrawals after randomization; assay type: in vivo, human
# Summary of the method: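 Ambulatory BP records were screened manually and programmatically for SBP ≥150 mmHg, DBP ≥95 mmHg, SBP rise ≥30 mmHg or DBP rise ≥15 mmHg. Flagged reports went to safety staff, including a hypertension expert blinded to treatment, who also reviewed activities, HR and other medications. Participants meeting the prespecified criteria (absolute level, change from baseline, duration) were withdrawn.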
# [7] = Plasma pharmacokinetics after in-clinic subcutaneous doses; assay type: in vivo, human; conditions: for Cmax, mean: plasma, LC-MS/MS
# Summary of the method: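 Blood was sampled predose and at 0.5, 1.0 and 2.0 h postdose at both double-blind in-clinic sc dosing visits (0.75, 1.25 or 1.75 mg). Plasma was assayed by validated LC-MS/MS. Noncompartmental analysis gave Cmax, Tmax, […] and AUC(0–2). For each dose level and visit, mean Cmax, range and coefficient of variation were reported.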
# [8] = initial in-clinic dose, linear regression, all dose levels
structure (smiles),measurement,setting,value
CCCC[C@H](NC(C)=O)C(=O)N[C@H]1CC(=O)NCCCC[C@@H](C(=O)O)NC(=O)[C@H](Cc2c[nH]c3ccccc23)NC(=O)[C@H](CCCN=C(N)N)NC(=O)[C@@H](Cc2ccccc2)NC(=O)[C@H](Cc2cnc[nH]2)NC1=O [bremelanotide],Transient increases in clinic SBP,[1],4–5 mmHg
same,Variability in bioavailability,[2],wide variability in bioavailability
same,Proportion of SBP shift events lasting 15 min or less,[3]; after bremelanotide dosing,88%
same,Number of clinically important shifts in SBP (>10 or >15 mmHg) lasting more than 30 min,[3]; all bremelanotide doses,three
same,Patients with SBP increase at least 15 mmHg for more than 30 min,[3]; any bremelanotide group,No patient
same,Patients with SBP more than 180 mmHg for more than 15 min,[3]; any bremelanotide group,No patient; also recorded: no sustained elevations
same,Relationship between maximal change in HR and Cmax,[3]; [8],no relationship observed
same,Relationship between maximal change in SBP and Cmax,[3]; [8],no relationship observed
same,Duration of peak increases in ambulatory BP,"[3]; sc doses, typically",less than 15 min
same,Increase in ambulatory SBP relative to placebo (abstract),"[3]; 1.25 mg sc, P 0.076",3.0 mmHg
same,Increase in ambulatory SBP relative to placebo (abstract),"[3]; 1.75 mg sc, P 0.027",3.2 mmHg
same,Mean HR reductions,"[3]; subcutaneous doses, up to 8 h following administration",4.6–6.6 bpm
same,Tmax,[4],0.5 to 1 h
same,mean half-life,[4],1.9 to 2.7 h
same,Most common adverse events,[5],"nausea, flushing, and headache"
same,Participants withdrawn after randomization (BP-related),"[6]; after a 0.75-mg dose, of 100",4%
same,Participants withdrawn after randomization (BP-related),"[6]; after a 1.25-mg dose, of 99",9%
same,Participants withdrawn after randomization (BP-related),"[6]; after a 1.75-mg dose, of 98",7%
same,Dose proportionality of pharmacokinetics,"[7]; 0.75, 1.25, 1.75 mg sc, both in-clinic doses",dose proportionality; also recorded: dose-proportional increases in concentrations
same,Cmax,"[7]; human, in vivo, sc, 0.75 mg",0.0375 µg/mL
same,"Cmax, mean","[7]; second in-clinic dose 0.75 mg sc, n 89",0.0373 µg/mL
same,"Cmax, mean","[7]; second in-clinic dose 1.25 mg sc, n 84",0.0601 µg/mL
same,"Cmax, mean","[7]; second in-clinic dose 1.75 mg sc, n 88",0.0777 µg/mL
